LMPTP block – LMPTP phosphatase inhibitors, primary screen, biochemical, fluorescence intensity, uHTS; inhibition, % at 20 µM; AID 651560, 2012; hit rate 0.22% among 360,000; Low molecular weight phosphotyrosine protein phosphatase (Homo sapiens), P24666; recombinant LMPTP-A, OMFP fluorogenic substrate;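 active means compounds that cut the enzyme signal by at least half of the control window in the single-dose screen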;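 further: plate controls were DMSO wells with enzyme plus substrate for no effect and substrate without enzyme for full effect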
Target sequence (P24666 whole entry, looked up): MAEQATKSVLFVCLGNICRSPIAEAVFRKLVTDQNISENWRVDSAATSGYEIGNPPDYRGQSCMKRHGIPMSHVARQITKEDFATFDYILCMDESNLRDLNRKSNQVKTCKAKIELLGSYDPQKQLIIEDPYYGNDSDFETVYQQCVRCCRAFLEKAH
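test system = LMPTP-A | amount = 0.625 nM LMPTP-A final | reagent = fluorogenic phosphatase substrate OMFP at 400 µM final | incubation = 50 min at room temperature | benchmarks = no-enzyme low control, uninhibited high control | medium = Bis-Tris pH 6.0, DTT, detergent | signal = fluorescence intensity of OMFP turnover product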
STEP inh – STEP phosphatase inhibitors, primary screen, biochemical, fluorescence intensity, uHTS | Tyrosine-protein phosphatase non-receptor type 5 (Homo sapiens), P54829 | recombinant STEP, OMFP fluorogenic substrate | inhibition, % at 20 µM | hit rate 0.25% among 360,000 | AID 588621, 2011;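 active means inhibition at 20 µM, scaled per plate between control wells, above about 37%, limit read from the data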;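 further: 0% = DMSO with enzyme and substrate and 100% = substrate only without enzyme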
Target sequence (P54829 whole entry, looked up): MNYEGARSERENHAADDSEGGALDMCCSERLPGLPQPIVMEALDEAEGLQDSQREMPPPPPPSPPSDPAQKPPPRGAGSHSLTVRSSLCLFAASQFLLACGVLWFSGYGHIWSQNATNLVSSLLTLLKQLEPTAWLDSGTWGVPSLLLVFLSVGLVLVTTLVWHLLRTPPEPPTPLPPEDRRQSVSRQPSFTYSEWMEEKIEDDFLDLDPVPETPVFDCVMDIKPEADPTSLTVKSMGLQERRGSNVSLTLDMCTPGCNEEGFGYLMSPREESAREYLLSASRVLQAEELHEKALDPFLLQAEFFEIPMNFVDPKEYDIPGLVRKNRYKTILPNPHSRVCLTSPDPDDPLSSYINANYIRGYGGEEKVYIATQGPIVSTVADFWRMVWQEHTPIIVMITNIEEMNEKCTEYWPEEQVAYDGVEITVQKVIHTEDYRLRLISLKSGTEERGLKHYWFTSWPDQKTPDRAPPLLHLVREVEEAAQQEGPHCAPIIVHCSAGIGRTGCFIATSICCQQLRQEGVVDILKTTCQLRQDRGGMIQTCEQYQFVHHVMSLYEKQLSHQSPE
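Measure: Control-normalized % inhibition with plate pattern correction | Test system: STEP phosphatase, cell-free reaction | Medium: pH 6.0 Bis-Tris with DTT and Tween 20 | Technique: Fluorescence, 480/540 nm | Times: Reaction 20 min, ambient temperature | Doses: Single compound dose of 20 µM, 1% DMSO final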
Scp1 inh – Scp-1 phosphatase inhibitors, primary screen, biochemical, colorimetric, uHTS | Recombinant Scp1, phosphopeptide, malachite green phosphate absorbance | inhibition, % at 20 µM | Carboxy-terminal domain RNA polymerase II polypeptide A small phosphatase 1 (Homo … | hit rate 0.88% among 340,000;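 active means inhibition above about 50% at 20 µM, limit read from the data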;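 further: plate controls were DMSO wells with enzyme for no effect and wells lacking enzyme for full effect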
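System: truncated SCP-1 phosphatase (76-261aa); medium: Tris acetate buffer pH 5.5 with MgCl2 and Tween-20; incubation: 45 min room-temperature reaction, 5 min colour, 30 min stabiliser; compound: single 20 µM dose, 1% DMSO; reagent: Phosphorylated 17-residue peptide substrate; read-out: % inhibition at 20 µM; technique: colorimetric free-phosphate detection, absorbance 630 nm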
NadD block – inhibitors of S. aureus NadD, primary screen, biochemical, colorimetric, uHTS; purified NadD enzyme, colorimetric absorbance read-out; hit rate 0.78% among 360,000; inhibition, % at 20 µM; Nicotinate-nucleotide adenylyltransferase NadD (Staphylococcus aureus N315); AID 602399, 2012; in the data active means inhibition above about 26%
rCAG RNA binder – binders of r(CAG) RNA repeats, primary screen, biochemical, fluorescence | r(CAG) RNA repeat, TO-PRO-1 dye displacement fluorescence | hit rate 1.3% among 370,000 | inhibition, % at 3 µM;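 active means inhibition above the plate cutoff, the mean of all test compounds on that plate plus 3 SD, cut at about 35% in these data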;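 further: 0% = DMSO alone and 100% = 100 µM mitoxantrone as full dye displacement; higher means more dye released from RNA so lower well fluorescence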
rCAG binder conf – small molecules binding CAG repeat RNA – biochemical, fluorescence, confirmation. shares compounds with rCAG RNA binder. r(CAG) RNA repeat, TO-PRO-1 dye displacement fluorescence. inhibition, % at 3 µM. hit rate 70% among 4,300;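 active means inhibition above a per-plate cutoff, the mean inhibition of sample wells plus 3 SD, cut at about 35% in these data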;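 further: loss of TO-PRO-1 fluorescence as compound displaces dye from 1x1 AA loop RNA; 0% = DMSO only wells and 100% = 100 µM mitoxantrone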
DNA CAG counter – displacement of TO-PRO-1 from CAG DNA duplex, counter-screen for rCAG RNA repeat binder project, biochemical, fluorescence, TO-PRO-1 dye, d(CAG) DNA oligo; shares compounds with rCAG RNA binder; inhibition, % at 3 µM; hit rate 94% among 4,300; d(CAG) DNA oligo TO-PRO-1 dye displacement;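 active means inhibition above its plate's cutoff, the mean test-well inhibition plus 3 SD, cut at about 4.8% in these data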;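 further: 0% = DNA dye mix with DMSO and 100% = 100 µM mitoxantrone; hits displace the dye from DNA and so lower well fluorescence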
Active calls of the source: *; . = no result given. An excerpt weighted towards active compounds, which were near 2.6% of everything screened.

SMILES | LMPTP block | STEP inh | Scp1 inh | NadD block | rCAG RNA binder | rCAG binder conf | DNA CAG counter
CC[C@H](CCCc1ccc(F)cc1)CN(Cc1ccc(OC)cc1)S(=O)(=O)c1ccc(C)cc1 | . | . | . | . | 3.9 | . | .
NS(=O)(=O)c1ccc(-c2ccc(C=C3C(=O)c4ccccc4C3=O)o2)cc1 | 7.6 | -2.0 | -11.3 | 3.8 | 0.6 | . | .
CC1(C(=O)NS(=O)(=O)c2ccc(Cl)cc2)CCN1C(=O)C1(c2ccc(Cl)cc2)CC1 (centres undefined) | -1.8 | -0.2 | . | -5.3 | 45.5* | 39.3* | 8.7*
O=C(Nc1ccc(S(=O)(=O)Nc2nccs2)cc1)c1cc(-c2ccccn2)nc2ccccc12 | 0.5 | 0.2 | -1.2 | 23.3 | 66.3* | 61.0* | 25.6*
O=C(CSc1nnc(-c2ccccc2)n1-c1ccc(Cl)cc1)Nc1ccc2cn[nH]c2c1 | . | . | . | . | 4.2 | . | .
Cc1ccc(-c2c(NC(=O)C3CC3)nc3ncccn23)cc1 | . | . | . | . | 1.2 | . | .
CCS(=O)(=O)C1=NN2C(=N)/C(=C\c3ccc(OC(=O)c4ccco4)c(OC)c3)C(=O)N=C2S1 | -0.9 | 2.0 | 11.3 | 4.1 | 52.3* | 80.4* | 47.2*
C=CCSc1nsc(NC(=O)Nc2ccc(F)cc2)n1 | 2.2 | -1.4 | -4.5 | -2.7 | 68.6* | 19.6 | 20.4*
COc1ccc(S[C@]2(C(=O)N3CCOCC3)CC(=O)N(S(=O)(=O)c3ccc(F)cc3)[C@@H]2c2ccc(OC)cc2)cc1 | . | . | . | . | 12.5 | . | .
O=C(CNC(=O)c1ccc(-c2ccccc2)cc1)Nc1ccc(S(=O)(=O)Nc2ncccn2)cc1 | 2.0 | -0.7 | -1.7 | 8.7 | 38.5* | 29.0 | 10.3*
Cc1c(OCc2nn[nH]n2)ccc2c3c(c(=O)oc12)CCC(C)C3 (centres undefined) | 0.9 | 3.7 | 0.4 | 4.8 | 42.2* | 23.2 | 4.7*
O=C1NC(=S)S/C1=C\c1cc(Cl)cc(Cl)c1O | -3.0 | 2.2 | -13.3 | 5.1 | 38.0* | 46.7* | 15.3*
O=C(NCc1n[nH]c(=S)n1-c1ccc(Cl)c(Cl)c1)c1ccc(S(=O)(=O)N2CCCCC2)cc1 | -0.3 | 0.7 | -8.1 | 9.3 | 36.3* | 29.8 | 10.6*
O=C(OC12CCCN(C1)/C(=C/c1ccc(Cl)cc1)C2)C1CCCCC1 (centres undefined) | . | . | . | . | 3.7 | . | .
COCC1CN(CCc2ccc(F)cc2)S(=O)(=O)c2c(F)cccc2O1 (centres undefined) | . | . | . | . | 2.5 | . | .
COc1ccc(OC)c(N/C(=N/c2nc(C)cc(C)n2)NC(C)=O)c1 | 0.0 | 3.6 | 2.7 | -8.8 | 1.6 | . | .
Cc1ccc(C(=O)NC2CCCCN(C(C)C)C2=O)cc1 (centres undefined) | . | . | . | . | -2.0 | . | .
CCC(C)N1CCC2(CC1)N=c1c(c3c4c5c(C)c(O)c3c(O)c1=NC(=O)C(C)=CC=C[C@H](C)[C@H](O)[C@@H](C)[C@@H](O)[C@@H](C)[C@H](OC(C)=O)[C@H](C)[C@@H](OC)C=CO[C@@](C)(O5)C4=O)N2 (some centres undefined) | 0.0 | -0.8 | -11.3 | 3.4 | 8.2 | . | .
O=C(CCCN1C(=O)/C(=C\c2ccccc2)SC1=S)Nc1ccc(C(=O)O)cc1 | 2.2 | 1.3 | 1.4 | 9.3 | 3.4 | . | .
Cc1ccc(S(=O)(=O)CCC(=O)N2CCc3ccccc32)cc1 | 1.2 | -1.8 | -1.9 | -1.5 | 2.5 | . | .
O=C(CSc1nc(-c2ccc(Cl)cc2)[nH]c(=O)n1)Nc1cccc(Cl)c1 | 1.6 | 4.4 | -3.5 | 12.0 | 57.0* | 66.0* | 29.6*
CC(C)CNS(=O)(=O)/C=C/c1cc2c(cc1CNC(=O)OC(C)(C)C)OCO2 | . | . | . | . | 4.9 | . | .
Cc1ccc(S(=O)(=O)N2[C@@H](c3ccccc3)C(C(=O)O)=CC[C@H]2c2cccc(C)c2)cc1 | -0.3 | 1.4 | -11.0 | 2.7 | 13.6 | . | .
Cc1cc(N2CCN(CC(C)(C)O)C[C@@H]2C)ccc1N1CCN(Cc2ccccc2)[C@H](C)C1 | . | . | . | . | 2.2 | . | .
COc1ccc(Cc2nnc(SCC(=O)Nc3cc(Cl)ccc3OC)[nH]c2=O)cc1 | -0.3 | -0.7 | 1.0 | 1.0 | 50.8* | 50.1* | 16.2*
SMILES | LMPTP block | STEP inh | Scp1 inh | NadD block | rCAG RNA binder | rCAG binder conf | DNA CAG counter
COC(=O)C[C@@H]1CC[C@H]2[C@@H](COc3ccc(NC(=O)c4cc(C)on4)cc3C(=O)N2C)O1 | . | . | . | . | -0.9 | . | .
COC(=O)[C@]12C[C@H](CC(=O)NCc3ccc(OC)c(OC)c3)C(=O)N(Cc3cccc4ccccc34)C1=C[C@H](C1CCCC1)O[C@@H]2C | . | . | . | . | 10.3 | . | .
Cc1ccccc1S(=O)(=O)N1C(c2ccc(Cl)c(Cl)c2)CC=C(C(=O)O)C1c1cccc(Br)c1 (centres undefined) | 0.3 | . | . | . | 85.6* | 85.4* | 57.4*
Cc1cccc(N=C2NC(=O)/C(=C/C=C/c3ccco3)S2)c1 | 6.3 | 0.4 | 15.3 | 32.1* | 52.1* | 43.0* | 22.5*
O=C(CCCN1C(=O)/C(=C/c2ccccc2)SC1=S)Nc1ccc(C(=O)O)c(O)c1 | 2.7 | -0.1 | -7.9 | 1.4 | 82.9* | 80.5* | 35.8*
Cn1c(=O)c2cc(S(=O)(=O)N3CCN(CCO)CC3)ccc2n(C)c1=O | . | . | . | . | -0.4 | . | .
C=CCN(CC#Cc1ccc(C)cc1)Cc1ccc(OC)cc1OC | . | . | . | . | 3.5 | . | .
Cc1ccc(S(=O)(=O)N2[C@@H](c3ccc(Br)cc3)C(C(=O)O)=C[C@H]2C(C)(C)C)cc1 | -0.4 | 4.1 | -4.2 | 5.6 | 46.9* | 54.3* | 15.7*
CCc1sc(C(C2C(=O)CC(C)(C)CC2=O)C2C(=O)CC(C)(C)CC2=O)cc1[N+](=O)[O-] | -0.4 | 0.3 | -2.7 | 9.2 | 36.7* | 23.1 | 6.4*
Cc1ccc(NS(=O)(=O)c2ccc(Cl)c(N=Nc3c(O)[nH]c(=O)[nH]c3=O)c2)cc1Cl | 4.9 | -2.5 | -3.6 | 30.8* | 66.5* | 76.1* | 35.7*
Cc1ccc(CNC(=O)CCS(=O)(=O)c2cc3c(cc2Br)CCN3C(=O)C2CC2)o1 | . | . | . | . | 6.3 | . | .
Cc1ccc(S(=O)(=O)N2[C@@H](c3cccc(C)c3)C(C(=O)O)=C[C@H]2CC2CCCC2)cc1 | -0.6 | -0.2 | 4.1 | -1.2 | 49.2* | 52.3* | 17.9*
Cc1ccc(C2C(/C=C3/SC(=S)NC3=O)=C(c3cccs3)Oc3ccccc32)cc1 (centres undefined) | 7.3 | 0.4 | 0.4 | 59.9* | 80.0* | 83.3* | 51.0*
COc1ccc(/C=N\NC(=O)c2cc(O)c(O)c(O)c2)cc1CN1CCN(c2ccc(F)cc2)CC1 | 6.7 | 4.3 | 0.9 | 40.7* | 41.4* | 44.8* | 19.9*
Cc1ccc(-n2c(SCC(=O)Nc3ccc(S(=O)(=O)Nc4cc(C)nc(C)n4)cc3)nnc2-c2cccs2)cc1 | . | . | . | . | 43.1* | 41.6* | 11.2*
COc1ccc(/C=N/NC(=O)c2[nH]c3ccc(C)cc3c2-c2ccccc2)c(C(=O)O)c1OC | -3.2 | -1.2 | 9.2 | 5.7 | 38.5* | 46.1* | 14.8*
Cc1ccc(O)c(-c2cc(C(=O)Nc3ccc(S(=O)(=O)Nc4nc(C)cc(C)n4)cc3)[nH]n2)c1 | -0.2 | -2.9 | -0.8 | 15.3 | 55.0* | 40.4* | 11.7*
